We go through four compounds from ChEMBL document CHEMBL1772981, “Discovery of 2-arylbenzoxazoles as upregulators of utrophin production for the treatment of Duchenne muscular dystrophy” (J Med Chem, 2011).

The species named for series [1] is Mus musculus. The experiment in a line: Activation of UTRN promoter in mouse H2K cells assessed as upregulation of UTRN production at 10 uM after 72 hrs by RT-PCR analysis. It counts as functional. In short, it runs like this:
(§1)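 H2K cells were seeded at 25000 per well, left 24 h, then dosed for 72 h in 1% DMSO final. Total RNA was extracted and reverse transcribed. qPCR used an amplicon spanning the UTRN exon 3–4 boundary, with β-actin as the endogenous control, and was quantified by ΔΔCT. Values are % UTRN relative to DMSO control (=100), with P value.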

A short description of series [2]: Tmax in CD1 mouse at 50 mg/kg, ip. The format is ADME, organism-based. On the set-up: dose 50 mg/kg, route intraperitoneal. The conditions noted are these: in vivo. In a few lines: (§2)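 Male CD1 mice were given 50 mg/kg i.p. in 95% PBS with 0.1% Tween 20 and 5% DMSO. Plasma was sampled at 0.08, 0.25, 0.5, 1, 2, 4, 8 and 24 h in three animals, and values are the mean in ng/mL.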

The species entered for series [3] is Mus musculus. The experiment in a line: Activation of UTRN promoter in mouse H2K cells assessed as upregulation of UTRN production after 48 hrs by luciferase reporter linked assay. The format is functional, cell-based. In a few lines:
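H2K myoblasts stably carrying a utrophin (UTRN) promoter–luciferase reporter were plated 24 h before dosing and exposed to compound for 48 h. Luciferase was read by luminescence (Steady-Glo). The primary screen was at 10 μM and the secondary at six concentrations for EC50, both in triplicate. Non-EC50 values are % of the reference upregulator's maximum, given with the concentration at maximum.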

A short description of series [4]: AUC in CD1 mouse at 50 mg/kg, ip. The format is ADME, organism-based. On the set-up: dose 50 mg/kg, route intraperitoneal. The note with it: plasma. In a few lines: as §2
Series [5] can be described thus: Aqueous solubility of the compound by turbidimetry. It counts as physicochemical. The note with it: buffer. In a few lines:
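Turbidimetric aqueous solubility, reported as the final test compound concentration.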

Series [6] can be described thus: Cmax in CD1 mouse at 50 mg/kg, ip. Set-up: dose 50 mg/kg, route intraperitoneal. The note with it: in vivo. It counts as ADME, organism-based. In a few lines: as §2
Series [7] can be described thus: Half life in human liver microsomes. It counts as ADME, Microsome. For orientation: Microsomes from liver hold many membrane-bound enzymes, among them those of drug oxidation.
Series [8] in a line: Half life in mouse liver microsomes. It counts as ADME, Microsome.
Series [9] deals with Mus musculus. The series is described as follows: AUC in CD1 mouse at 10 mg/kg, ip. The format is ADME, organism-based, Plasma. Set-up: dose 10 mg/kg, route intraperitoneal. The conditions noted are these: in vivo. In a few lines:
(§3)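 Male CD1 mice were dosed i.p. at 10 mg/kg in 95% PBS containing 0.1% Tween 20 and 5% DMSO. Plasma was sampled at 5–360 or 5–480 min. AUC is in μg.min/mL. Half-life was not calculated where the log concentration–time plot lacked a linear region of at least three points.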

Series [10] relates to Mus musculus. The series is described as follows: Tmax in CD1 mouse at 10 mg/kg, ip. The format is ADME, organism-based. Set-up: dose 10 mg/kg, route intraperitoneal. The note with it: in vivo. In short, it runs like this:
as §3

The subject of series [11] is Mus musculus. The series is described as follows: Cmax in CD1 mouse at 10 mg/kg, ip. The format is ADME, organism-based. On the set-up: dose 10 mg/kg, route intraperitoneal. The conditions noted are these: in vivo. In short, it runs like this: as §3
The test system of series [12] is Mus musculus. The experiment in a line: Half life in CD1 mouse at 10 mg/kg, ip. The note with it: in vivo. On the set-up: dose 10 mg/kg, route intraperitoneal. It counts as ADME, organism-based. In a few lines:
as §3

Series [13] is filed under the species Mus musculus. The experiment in a line: Activation of UTRN promoter in mouse H2K cells assessed as upregulation of UTRN production at 3 uM after 72 hrs by RT-PCR analysis. The format is functional. In a few lines: as §1

By Tmax is commonly meant the time from dosing to the highest level. The EC50 is the concentration giving half of the maximal effect. For orientation: AUC means concentration integrated over time. Usually solubility (kinetic) stands for solubility judged after dilution from a stock solution rather than from solid. One may read the Cmax as the highest concentration seen after dosing. A word on the half-life: it is the time in which the quantity being followed falls by half. Low values mean fast loss, high ones slow loss.

Structures are written as SMILES. ≈ marks a conversion by molar mass, not a printed value.

`CCS(=O)(=O)c1ccc2oc(-c3ccc4ccccc4c3)nc2c1` [EZUTROMID]: the Activity in series [1] is recorded as 143%. For the same compound, the Tmax in [2] was 15 min. In addition, the EC50 turned out to be 1800 nM in series [3] (Mus musculus, H2K, 48 h) and 910 nM in series [3] (h2k). Further, in [4], the AUC stood at 7000 ng·h/mL. The compound also displayed a kinetic solubility in series [5] of 3 µM (≈ 1.01 µg/mL). Moreover, the concentration in [6] peaked (Cmax) at 1490 ng/mL. In addition, the half-life in [7] was determined as 105 min; in series [8], 81.5 min.

Take `CCS(=O)(=O)c1ccc2oc(-c3ccc(Cl)cc3)nc2c1`: in series [3] (Mus musculus, H2K, 48 h), the EC50 turned out to be 5000 nM. This compound also came in with a kinetic solubility in series [5] of 10 µM (≈ 3.22 µg/mL). This compound also showed an area under the curve (AUC) in series [9] of 9650 ng·h/mL. Moreover, the half-life in series [7] stood at 69 min; in series [8], 30.6 min. For the same compound, the Tmax in [10] stood at 5 min. In addition, the Cmax in series [11] stood at 5650 ng/mL. The t1/2 in series [12] was 131 min.

Consider `Cc1cc2nc(-c3ccc(N)cc3O)oc2cc1C`, for which, in series [1], the Activity amounted to 144.8%. In series [3] (Mus musculus, H2K, 48 h), the EC50 stood at 700 nM. Besides, the solubility (kinetic) in [5] came out at 1 µM (≈ 0.254 µg/mL). Besides, the AUC in series [9] was 10 ng·h/mL. In series [8], this compound yielded a half-life of 22 min. Further, in [10], the Tmax is listed as 5 min. In series [11], this compound displayed a Cmax of 10.9 ng/mL. The compound further registered a t1/2 in [12] of 40.9 min.

For `CC(C)C(=O)Nc1ccc2oc(-c3ccc(Cl)c(Cl)c3)nc2c1`, the Activity in series [13] is listed as 128.2%. Further, in [3] (Mus musculus, H2K, 48 h), the EC50 is 1500 nM.
